Reference: ChEMBL document CHEMBL4130456 (ACS Med Chem Lett, 2017)
In brackets after ≈: the same amount, converted by molar mass. Activity calls are given as the source filed them. The calls are words filed in the database; no cut-off is given here.

Assays:
Canis familiaris [1] = experiment: Dose normalized AUC in Beagle dog at 0.1 mg/kg, iv by RP-HPLC analysis; assay type: ADME, organism-based, Canis lupus familiaris; conditions: in vivo
[2] = Inhibition of PI3Kdelta in 50% rat blood assessed as reduction in anti-IgM stimulated CD86 expression pretreated for 1 hr followed by anti-IgM stimulation after 24 hrs by flow cytometric analysis
How it was run: (§1)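 Rat 50% whole blood; B cells stimulated with anti-IgM/IL-4; readouts pAKT or CD86.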

[3] = Clearance in Beagle dog at 0.1 mg/kg, iv by RP-HPLC analysis; assay type: ADME, organism-based, Canis lupus familiaris; conditions: in vivo
[4] = biological target: T1, Phosphatidylinositol 4,5-bisphosphate 3-kinase catalytic subunit gamma isoform (Homo sapiens, UniProt P48736); experiment: Inhibition of PI3Kgamma (unknown origin) using phosphatidyl inositol as substrate measured after 30 mins by Alexa Fluor647-labelled ADP tracer based TR-FRET assay
T1 sequence (P48736 whole entry, canonical isoform): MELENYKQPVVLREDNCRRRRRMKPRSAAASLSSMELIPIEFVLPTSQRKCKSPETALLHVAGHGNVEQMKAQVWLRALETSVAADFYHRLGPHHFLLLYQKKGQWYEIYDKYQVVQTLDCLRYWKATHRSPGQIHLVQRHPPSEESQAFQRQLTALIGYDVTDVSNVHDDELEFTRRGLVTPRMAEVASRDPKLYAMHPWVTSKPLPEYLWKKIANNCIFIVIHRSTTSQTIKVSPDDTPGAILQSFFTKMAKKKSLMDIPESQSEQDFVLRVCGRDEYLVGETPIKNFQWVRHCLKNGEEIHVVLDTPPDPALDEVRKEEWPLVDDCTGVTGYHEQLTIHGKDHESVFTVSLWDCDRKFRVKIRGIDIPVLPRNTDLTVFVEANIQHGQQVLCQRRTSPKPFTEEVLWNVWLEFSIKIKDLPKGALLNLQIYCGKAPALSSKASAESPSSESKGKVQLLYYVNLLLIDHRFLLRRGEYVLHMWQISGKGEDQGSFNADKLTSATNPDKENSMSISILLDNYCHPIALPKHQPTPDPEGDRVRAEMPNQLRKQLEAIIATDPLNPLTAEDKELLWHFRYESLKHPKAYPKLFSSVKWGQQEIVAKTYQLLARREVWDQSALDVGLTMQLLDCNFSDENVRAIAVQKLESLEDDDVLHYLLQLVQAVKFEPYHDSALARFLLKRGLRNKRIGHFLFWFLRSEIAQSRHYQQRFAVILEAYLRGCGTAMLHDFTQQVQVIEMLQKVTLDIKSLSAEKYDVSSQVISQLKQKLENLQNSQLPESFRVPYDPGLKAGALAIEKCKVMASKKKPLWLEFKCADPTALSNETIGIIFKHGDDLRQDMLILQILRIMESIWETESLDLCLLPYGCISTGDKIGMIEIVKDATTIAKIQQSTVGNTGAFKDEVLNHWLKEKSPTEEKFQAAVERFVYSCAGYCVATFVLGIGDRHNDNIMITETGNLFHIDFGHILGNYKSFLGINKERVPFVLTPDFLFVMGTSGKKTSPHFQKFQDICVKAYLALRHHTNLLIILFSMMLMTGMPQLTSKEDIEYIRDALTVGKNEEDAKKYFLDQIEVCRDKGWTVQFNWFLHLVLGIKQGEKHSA

[5] = Terminal half life in Sprague-Dawley rat at 1 mg/kg, iv by RP-HPLC analysis; assay type: ADME, organism-based; conditions: in vivo, read-out: beta t1/2 (converted)
Rattus norvegicus [6] = experiment: Ex-vivo inhibition of PI3Kdelta in po dosed Lewis rat assessed as reduction in anti-IgM/IL4-induced AKT phosphorylation at ser473 residue in whole blood pretreated up to 24 hrs followed by anti-IgM/IL4 stimulation after 10 mins by flow cytometric analysis; assay type: functional, organism-based
[7] = biological target: 3',5'-cyclic-AMP phosphodiesterase 4D (Homo sapiens, UniProt Q08499); experiment: Inhibition of recombinant human PDE4D
3',5'-cyclic-AMP phosphodiesterase 4D, sequence (Q08499 whole entry): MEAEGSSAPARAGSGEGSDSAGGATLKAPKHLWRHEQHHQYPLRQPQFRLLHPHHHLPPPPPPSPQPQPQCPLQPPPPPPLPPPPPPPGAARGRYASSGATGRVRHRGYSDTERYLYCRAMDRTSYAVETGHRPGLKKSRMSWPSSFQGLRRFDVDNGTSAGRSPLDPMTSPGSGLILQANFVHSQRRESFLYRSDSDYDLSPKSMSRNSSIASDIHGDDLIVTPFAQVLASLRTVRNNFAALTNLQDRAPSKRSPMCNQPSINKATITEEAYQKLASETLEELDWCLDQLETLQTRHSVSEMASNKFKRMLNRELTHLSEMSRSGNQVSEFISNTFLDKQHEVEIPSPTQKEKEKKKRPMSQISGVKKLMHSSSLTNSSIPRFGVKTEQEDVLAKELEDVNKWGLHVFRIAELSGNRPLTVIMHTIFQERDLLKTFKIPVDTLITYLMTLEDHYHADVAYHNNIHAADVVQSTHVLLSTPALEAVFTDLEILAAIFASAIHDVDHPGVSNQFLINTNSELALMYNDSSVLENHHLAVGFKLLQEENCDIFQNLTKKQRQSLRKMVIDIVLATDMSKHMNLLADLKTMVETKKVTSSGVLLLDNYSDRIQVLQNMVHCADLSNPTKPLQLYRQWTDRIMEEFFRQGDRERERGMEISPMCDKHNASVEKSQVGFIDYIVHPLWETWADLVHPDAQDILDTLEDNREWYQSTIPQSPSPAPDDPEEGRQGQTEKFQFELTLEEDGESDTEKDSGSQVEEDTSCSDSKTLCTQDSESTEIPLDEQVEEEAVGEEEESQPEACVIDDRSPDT

[8] = Intrinsic clearance in rat liver microsomes assessed per mg protein; assay type: ADME, microsome; conditions: read-out: CLH
[9] = Protein binding in dog plasma; assay type: ADME, cell-free, Canis lupus familiaris; conditions: read-out: PPB
Rattus norvegicus [10] = experiment: Dose normalized Cmax in Sprague-Dawley rat at 30 mg/kg, po by RP-HPLC analysis; assay type: ADME, organism-based; conditions: in vivo
Cynomolgus monkey = experiment: Dose normalized Cmax in cynomolgus monkey at 0.3 mg/kg, po by RP-HPLC analysis; assay type: ADME, organism-based, Macaca fascicularis; conditions: in vivo
[11] = Terminal half life in cynomolgus monkey at 0.1 mg/kg, iv by RP-HPLC analysis; assay type: ADME, organism-based, Macaca fascicularis; conditions: in vivo, read-out: beta t1/2 (converted)
Rattus norvegicus [12] = experiment: Dose normalized AUC in Sprague-Dawley rat at 3 mg/kg, po by RP-HPLC analysis; assay type: ADME, organism-based; conditions: in vivo
[13] = biological target: T1, Phosphatidylinositol 4,5-bisphosphate 3-kinase catalytic subunit gamma isoform; experiment: Inhibition of PI3Kgamma in human U937 cells assessed as reduction in MIP-1 alpha stimulated ATK phosphorylation at ser473 residue pretreated for 30 mins followed by MIP-1 alpha addition measured after 3 mins by fluorescence assay; assay type: cell-based
Rattus norvegicus [14] = experiment: (§2) Antiarthritic activity in Lewis rat type-2 collagen-induced arthritis model assessed as reduction in paw swelling at 3 to 10 mg/kg, po bid administered prior to disease onset for 19 days starting from 5 days post type-2 collagen-induction measured 3 times a week measured up to 19 days; assay type: functional, organism-based
How it was run: (§3)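 Rat collagen-induced arthritis, prophylactic regimen: dosing starts before disease onset, b.i.d. Readouts are anti-rat collagen antibodies, paw swelling, and histology (inflammatory cell infiltration, proteoglycan loss, joint erosion).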

[15] = Volume of distribution at steady state in cynomolgus monkey at 0.1 mg/kg, iv by RP-HPLC analysis; assay type: ADME, organism-based, Macaca fascicularis; conditions: in vivo, read-out: Vdss
[16] = Inhibition of PI3Kdelta in 50% rat blood assessed as reduction in anti-IgM stimulated AKT phosphorylation at ser473 residue pretreated for 1.5 hr followed by anti-IgM stimulation after 10 mins by flow cytometric analysis; how it was run: as §1
Rattus norvegicus [17] = experiment: as §2, with “inflammatory cell infiltration” for “paw swelling”, “post last dose by giemsa/safranin O staining based histopathological analysis” for “3 times a week measured up to 19 days”; assay type: functional, organism-based; how it was run: as §3
[18] = biological target: Phosphatidylinositol 4,5-bisphosphate 3-kinase catalytic subunit gamma isoform (Mus musculus, UniProt Q9JHG7); experiment: Inhibition of PI3Kgamma in C57/Bl6 mouse BMMC assessed as reduction in adenosine stimulated ATK phosphorylation at ser473 residue pretreated for 30 mins followed by adenosine addition measured after 3 minutes; assay type: cell-based
Phosphatidylinositol 4,5-bisphosphate 3-kinase catalytic subunit gamma isoform (Mus musculus, UniProt Q9JHG7), sequence (Q9JHG7 whole entry, canonical isoform): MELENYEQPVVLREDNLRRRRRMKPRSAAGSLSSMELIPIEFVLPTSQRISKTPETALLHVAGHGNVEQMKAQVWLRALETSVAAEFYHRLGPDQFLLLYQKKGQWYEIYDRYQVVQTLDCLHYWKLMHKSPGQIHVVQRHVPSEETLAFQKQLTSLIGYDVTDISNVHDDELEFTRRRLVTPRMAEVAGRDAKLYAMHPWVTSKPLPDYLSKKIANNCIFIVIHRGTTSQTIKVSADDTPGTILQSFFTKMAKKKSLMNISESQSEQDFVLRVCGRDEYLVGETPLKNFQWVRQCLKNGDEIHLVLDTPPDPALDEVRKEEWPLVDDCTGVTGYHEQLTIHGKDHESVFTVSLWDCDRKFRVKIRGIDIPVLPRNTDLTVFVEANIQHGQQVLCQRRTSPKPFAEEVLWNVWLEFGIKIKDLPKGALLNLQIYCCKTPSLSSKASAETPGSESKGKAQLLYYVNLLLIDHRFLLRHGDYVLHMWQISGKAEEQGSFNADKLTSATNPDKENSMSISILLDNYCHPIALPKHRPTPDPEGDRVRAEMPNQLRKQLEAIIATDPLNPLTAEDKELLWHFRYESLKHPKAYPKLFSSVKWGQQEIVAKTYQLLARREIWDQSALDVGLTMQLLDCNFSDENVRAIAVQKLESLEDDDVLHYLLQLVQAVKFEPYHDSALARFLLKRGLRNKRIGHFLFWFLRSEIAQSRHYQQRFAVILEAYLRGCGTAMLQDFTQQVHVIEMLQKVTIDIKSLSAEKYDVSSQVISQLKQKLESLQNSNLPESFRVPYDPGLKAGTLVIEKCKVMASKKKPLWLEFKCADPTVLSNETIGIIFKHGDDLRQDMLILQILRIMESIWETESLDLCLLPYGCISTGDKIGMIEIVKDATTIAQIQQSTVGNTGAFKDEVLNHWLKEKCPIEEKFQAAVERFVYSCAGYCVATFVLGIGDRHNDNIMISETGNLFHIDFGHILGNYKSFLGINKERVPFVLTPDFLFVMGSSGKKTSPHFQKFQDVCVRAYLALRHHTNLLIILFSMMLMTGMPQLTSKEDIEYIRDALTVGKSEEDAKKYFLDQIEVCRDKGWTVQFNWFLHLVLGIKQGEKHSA

Mus musculus [19] = experiment: Antiinflammatory activity in po dosed C57BL/6J mouse ozone-induced lung inflammation model assessed as reduction in neutrophil numbers in bronchoalveolar lavage pretreated for 1 hr followed by ozone exposure for 4 hrs and subsequent redosing measured after 24 hrs by Diff-quick staining based assay; assay type: functional
How it was run: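 Mouse ozone-induced lung inflammation. Inflammatory cells are counted in bronchoalveolar lavage (neutrophils, macrophages) across several doses. ED50 is derived from the dose–response.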

[20] = biological target: Phosphatidylinositol 4-kinase beta (Homo sapiens, UniProt Q9UBF8); experiment: Inhibition of PI4Kbeta (unknown origin) using phosphatidyl inositol/n-Octyl-glucoside as substrate measured after 30 mins by KinaseGlo assay
Phosphatidylinositol 4-kinase beta, sequence (Q9UBF8 whole entry): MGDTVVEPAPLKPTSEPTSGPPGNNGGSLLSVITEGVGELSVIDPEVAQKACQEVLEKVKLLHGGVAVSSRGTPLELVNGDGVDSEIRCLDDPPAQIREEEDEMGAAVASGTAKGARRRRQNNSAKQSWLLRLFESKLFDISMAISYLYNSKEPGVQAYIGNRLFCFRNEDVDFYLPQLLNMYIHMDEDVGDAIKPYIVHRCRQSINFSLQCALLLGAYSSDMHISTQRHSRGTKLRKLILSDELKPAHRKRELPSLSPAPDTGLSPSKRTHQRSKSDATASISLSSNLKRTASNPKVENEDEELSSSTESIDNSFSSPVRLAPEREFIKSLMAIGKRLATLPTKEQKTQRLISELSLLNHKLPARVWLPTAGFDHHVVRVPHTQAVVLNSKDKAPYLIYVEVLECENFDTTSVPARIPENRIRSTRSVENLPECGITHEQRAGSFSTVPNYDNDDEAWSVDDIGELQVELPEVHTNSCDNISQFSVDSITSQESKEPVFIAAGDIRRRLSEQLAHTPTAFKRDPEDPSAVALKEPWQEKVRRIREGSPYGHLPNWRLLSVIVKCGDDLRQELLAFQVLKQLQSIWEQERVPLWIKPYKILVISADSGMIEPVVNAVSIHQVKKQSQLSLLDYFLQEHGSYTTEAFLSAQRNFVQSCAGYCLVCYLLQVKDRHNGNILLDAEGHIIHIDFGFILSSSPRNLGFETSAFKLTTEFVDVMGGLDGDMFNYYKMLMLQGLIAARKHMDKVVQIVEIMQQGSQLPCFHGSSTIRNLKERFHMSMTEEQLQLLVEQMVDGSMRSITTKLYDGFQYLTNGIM

[21] = Equilibrium solubility of the compound at pH 6.8 by LC-MS/MS analysis; assay type: physicochemical; conditions: buffer
How it was run: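 High-throughput equilibrium solubility at pH 6.8, reported in mM.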

[22] = Tmax in Sprague-Dawley rat at 30 mg/kg, po by RP-HPLC analysis; assay type: ADME, organism-based; conditions: in vivo
[23] = Oral bioavailability in Sprague-Dawley rat at 30 mg/kg by RP-HPLC analysis; assay type: ADME, organism-based; conditions: in vivo
[24] = biological target: Phosphatidylinositol 4,5-bisphosphate 3-kinase catalytic subunit beta isoform (Homo sapiens, UniProt P42338); experiment: Inhibition of recombinant PI3Kbeta (unknown origin) using phosphatidyl inositol/n-Octyl-glucoside as substrate measured after 60 mins by KinaseGlo assay
Phosphatidylinositol 4,5-bisphosphate 3-kinase catalytic subunit beta isoform, sequence (P42338 whole entry, canonical isoform): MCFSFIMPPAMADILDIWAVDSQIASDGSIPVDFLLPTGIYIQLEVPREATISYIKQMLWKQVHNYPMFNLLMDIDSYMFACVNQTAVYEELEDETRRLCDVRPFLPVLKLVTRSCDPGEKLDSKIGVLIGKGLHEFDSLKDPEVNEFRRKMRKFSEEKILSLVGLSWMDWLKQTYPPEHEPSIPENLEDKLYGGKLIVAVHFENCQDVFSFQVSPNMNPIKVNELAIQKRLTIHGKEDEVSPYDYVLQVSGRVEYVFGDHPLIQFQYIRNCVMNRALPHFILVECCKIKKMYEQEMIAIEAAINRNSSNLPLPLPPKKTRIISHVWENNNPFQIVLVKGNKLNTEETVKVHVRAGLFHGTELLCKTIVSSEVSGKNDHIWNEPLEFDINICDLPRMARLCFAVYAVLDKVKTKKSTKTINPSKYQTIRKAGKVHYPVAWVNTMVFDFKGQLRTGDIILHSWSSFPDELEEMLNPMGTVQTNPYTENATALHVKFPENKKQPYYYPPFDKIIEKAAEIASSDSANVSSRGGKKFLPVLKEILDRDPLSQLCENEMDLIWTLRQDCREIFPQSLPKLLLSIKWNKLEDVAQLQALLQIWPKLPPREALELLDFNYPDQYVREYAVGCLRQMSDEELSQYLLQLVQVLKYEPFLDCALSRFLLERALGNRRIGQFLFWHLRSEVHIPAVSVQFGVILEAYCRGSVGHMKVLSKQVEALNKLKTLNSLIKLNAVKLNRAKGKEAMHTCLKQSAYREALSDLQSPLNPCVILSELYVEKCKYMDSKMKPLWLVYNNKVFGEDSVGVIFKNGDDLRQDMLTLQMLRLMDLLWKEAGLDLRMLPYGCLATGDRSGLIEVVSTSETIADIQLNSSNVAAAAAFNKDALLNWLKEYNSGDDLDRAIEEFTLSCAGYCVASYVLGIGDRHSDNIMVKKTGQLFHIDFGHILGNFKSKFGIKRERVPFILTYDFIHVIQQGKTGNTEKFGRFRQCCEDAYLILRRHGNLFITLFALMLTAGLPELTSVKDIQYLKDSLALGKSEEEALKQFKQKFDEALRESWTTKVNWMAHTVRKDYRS

[25] = Volume of distribution at steady state in Sprague-Dawley rat at 1 mg/kg, iv by RP-HPLC analysis; assay type: ADME, organism-based; conditions: in vivo, read-out: Vdss
Rattus norvegicus [26] = experiment: Antiarthritic activity in Lewis rat type-2 collagen-induced arthritis model assessed as reduction in IgG antibodies at 10 mg/kg, po bid administered after disease onset for 40 days starting from 14 days post type-2 collagen-induction measured on day 41 by ELISA; assay type: functional, organism-based
How it was run: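 Rat collagen-induced arthritis, therapeutic regimen: dosing begins once marked paw swelling is present, 10 mg/kg b.i.d.; readout is established anti-rat collagen autoantibody response.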

[27] = Lipophilicity, log P of the compound by artificial membrane based assay; assay type: physicochemical
[28] = Terminal half life in Beagle dog at 0.1 mg/kg, iv by RP-HPLC analysis; assay type: ADME, organism-based, Canis lupus familiaris; conditions: in vivo, read-out: beta t1/2 (converted)
Mus musculus [29] = experiment: Toxicity in C57BL/6J mouse ozone-induced lung inflammation model at 10 to 100 mg/kg, po; assay type: organism-based; conditions: in vivo
How it was run: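 Mice with ozone-induced lung inflammation got repeated doses. Tolerability was judged by overt signs of toxicity during the multi-dose study. Efficacy endpoints were BAL neutrophil and macrophage counts and BAL serum albumin as a measure of plasma leakage.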

Mus musculus [30] = experiment: Toxicity in mouse assessed as effect on insulin homeostasis up to 100 mg/kg, po bid; assay type: organism-based; conditions: in vivo
Canis familiaris [31] = experiment: Dose normalized AUC in Beagle dog at 0.3 mg/kg, po by RP-HPLC analysis; assay type: ADME, organism-based, Canis lupus familiaris; conditions: in vivo
[32] = biological target: Phosphatidylinositol 3-kinase catalytic subunit type 3 (Homo sapiens, UniProt Q8NEB9); experiment: Inhibition of Vps34 (unknown origin) using phosphatidyl inositol/n-Octyl-glucoside as substrate measured after 30 mins by KinaseGlo assay
[33] = Tmax in Sprague-Dawley rat at 3 mg/kg, po by RP-HPLC analysis; assay type: ADME, organism-based; conditions: in vivo

AUC/dose (Canis familiaris [1]): 20120 nM·h
IC50 [2]: 99 nM
clearance [3]: 2 mL/min/kg
IC50 [4]: 2230 nM
half-life [5]: 108 min
EC50 (Rattus norvegicus [6]; Rattus norvegicus, Lewis): 83 nM
IC50 [7]: 4700 nM
microsomal CLint [8]: 55 µL/min/mg
fraction unbound [9]: < 0.01
Cmax/dose (Rattus norvegicus [10]): 334 nM
Cmax/dose (Cynomolgus monkey): 213 nM
half-life [11]: 42 min
AUC/dose (Rattus norvegicus [12]): 1165 nM·h
IC50 [13]: > 7400 nM
Vd [15]: 0.6 L/kg
IC50 [16]: 150 nM
IC50 [18]: 7800 nM
IC50 [20]: > 9100 nM
solubility thermodynamic [21]: 320 µM (≈ 144 µg/mL)
Tmax [22]: < 15 min
bioavailability [23]: > 100%
IC50 [24]: 424 nM
Vd [25]: 3.1 L/kg
logP [27]: 3.2
half-life [28]: 90 min
AUC/dose (Canis familiaris [31]): 11690 nM·h
IC50 [32]: > 9100 nM
Tmax [33]: 24 min
SMILES: CCC(=O)N1CC[C@H](Nc2ncnc3c2CN(c2cnc(OC)c(C(F)(F)F)c2)CC3)C1 [LENIOLISIB]
fEC50 (Rattus norvegicus [6]): 5 nM
Activity (Rattus norvegicus [14]): Active
Activity (Rattus norvegicus [17]): Active
Activity (Mus musculus [19]): Dose-dependent effect
ED50 (Mus musculus [19]): 16 mg/kg
Activity (Rattus norvegicus [26]): Active
Activity (Mus musculus [29]): Non-Toxic
Activity (Mus musculus [30]): Non-Toxic
